# In ChEMBL document CHEMBL1153755, “Convenient synthesis and antimicrobial evaluation of some novel 2-substituted-3-methylbenzofuran derivatives” (2009):
# Columns and labels:
# Type in all cases: functional
# Aspergillus fumigatus [1] = experiment: Antifungal activity against Aspergillus fumigatus at 100 ug after 24 to 48 hrs by diffusion agar technique; settings: read-out: IZ
# Outline: (§1)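 Fungal isolates (RCMB collection) are seeded into malt extract agar (pH 5.4) and tested by hole-plate diffusion. Each 1 cm well receives 100 μL of a 5 mg/ml DMSO solution, with DMSO as control. Plates sit 1 h at 4 °C, then incubate at 28 °C. Zone diameter is measured after 24-48 h. Terbinafin is the standard.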
# Aspergillus niger [2] = experiment: Antifungal activity against Aspergillus niger at 100 ug after 24 to 48 hrs by diffusion agar technique; settings: read-out: IZ; outline: as §1
# Penicillium italicum [3] = experiment: Antifungal activity against Penicillium italicum at 100 ug after 24 to 48 hrs by diffusion agar technique; settings: read-out: IZ; outline: as §1
# [4] = test system: Syncephalastrum racemosum; experiment: Antifungal activity against Syncephalastrum racemosum at 100 ug after 24 to 48 hrs by diffusion agar technique; settings: read-out: IZ; outline: as §1
# Candida albicans [5] = experiment: Antifungal activity against Candida albicans at 100 ug after 24 to 48 hrs by diffusion agar technique; settings: read-out: IZ; outline: as §1
# Staphylococcus aureus [6] = experiment: Antibacterial activity against Staphylococcus aureus at 100 ug after 24 to 48 hrs by diffusion agar technique; settings: read-out: IZ
# Outline: (§2)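 Hole-plate agar diffusion on nutrient agar (pH 6.2) seeded with the bacterial isolate (RCMB collection). 1 cm wells hold 100 μL of compound at 5 mg/ml in DMSO; DMSO-filled wells serve as controls. Plates are held 1 h at 4 °C, then incubated at 37 °C. Inhibition zone diameter is read after 24-48 h. Amoxicilline is the reference.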
# Bacillus subtilis [7] = experiment: Antibacterial activity against Bacillus subtilis at 100 ug after 24 to 48 hrs by diffusion agar technique; settings: read-out: IZ; outline: as §2
# Aspergillus niger [8] = experiment: Antimicrobial activity against Aspergillus niger by serial dilution technique
# Escherichia coli = experiment: Antibacterial activity against Escherichia coli at 100 ug after 24 to 48 hrs by diffusion agar technique; settings: read-out: IZ; outline: as §2
# Bacillus subtilis [9] = experiment: Antimicrobial activity against Bacillus subtilis by serial dilution technique
# Candida albicans [10] = experiment: Antimicrobial activity against Candida albicans by serial dilution technique
# Pseudomonas aeruginosa = experiment: Antibacterial activity against Pseudomonas aeruginosa at 100 ug after 24 to 48 hrs by diffusion agar technique; settings: read-out: IZ; outline: as §2
# Staphylococcus aureus [11] = experiment: Antimicrobial activity against Staphylococcus aureus by serial dilution technique
# Aspergillus fumigatus [12] = experiment: Antimicrobial activity against Aspergillus fumigatus by serial dilution technique
# [13] = test system: Syncephalastrum racemosum; experiment: Antimicrobial activity against Syncephalastrum racemosum by serial dilution technique
# Penicillium italicum [14] = experiment: Antimicrobial activity against Penicillium italicum by serial dilution technique
SMILES,zone of inhibition at 100 µg/disc (Aspergillus fumigatus [1]) [mm],zone of inhibition at 100 µg/disc (Aspergillus niger [2]) [mm],zone of inhibition at 100 µg/disc (Penicillium italicum [3]) [mm],zone of inhibition at 100 µg/disc [4] [mm],zone of inhibition at 100 µg/disc (Candida albicans [5]) [mm],zone of inhibition at 100 µg/disc (Staphylococcus aureus [6]) [mm],zone of inhibition at 100 µg/disc (Bacillus subtilis [7]) [mm],MIC (Aspergillus niger [8]) [µg/mL],zone of inhibition at 100 µg/disc (Escherichia coli) [mm],MIC (Bacillus subtilis [9]) [µg/mL],MIC (Candida albicans [10]) [µg/mL],zone of inhibition at 100 µg/disc (Pseudomonas aeruginosa) [mm],MIC (Staphylococcus aureus [11]) [µg/mL],MIC (Aspergillus fumigatus [12]) [µg/mL],MIC [13] [µg/mL],MIC (Penicillium italicum [14]) [µg/mL]
CCO/C=C(\C#N)C(=O)c1oc2ccccc2c1C,19,18,10,22,10,13,7,250,,,,,,,,
Cc1c(-c2cc(N)n(-c3ccccc3)n2)oc2ccccc12,10,7,,,9,4,25,,5,250,,,,,,
Cc1c(C(=O)/C(C#N)=N/Nc2ccc(Cl)cc2)oc2ccccc12,,,,,16,5,,,,,250,,,,,
Cc1c(C(=O)NN/C=C(\NNC(=O)c2oc3ccccc3c2C)c2ccccc2)oc2ccccc12,,,,,,15,14,,5,,,6,500,,,
Cc1c(C(=O)NN/C=C(\NNC(=O)c2oc3ccccc3c2C)c2ccc(Cl)cc2)oc2ccccc12,10,5,,6,,4,4,,3,,,,,500,,
Cc1c(C(=O)/C(C#N)=N/O)oc2ccccc12,8,12,,,18,15,20,,8,125,,,,,,
Cc1ccc(N/N=C(\C#N)C(=O)c2oc3ccccc3c2C)cc1,12,,,,20,4,6,,,,50,,,,,
Cc1c(-c2n[nH]cc2C#N)oc2ccccc12,20,6,,30,12,10,18,,,,,,,,50,
Cc1c(C(=O)NNC(=O)c2oc3ccccc3c2C)oc2ccccc12,4,13,12,18,6,3,12,,,,,,,,50,50
Cc1c(C(=O)Nc2ccccc2C(=O)O)oc2ccccc12,,,13,22,,3,12,,,,,,,,250,
Cc1c(-c2nc3ccccc3c(=O)o2)oc2ccccc12,8,5,6,18,7,4,8,,,,,8,,,250,
CC1(C)S[C@@H]2[C@H](NC(=O)[C@H](N)c3ccc(O)cc3)C(=O)N2[C@H]1C(=O)O [AMOXICILLIN],,,,,,30,25,,30,,,20,,,,
CN(C/C=C/C#CC(C)(C)C)Cc1cccc2ccccc12 [TERBINAFINE],30,25,20,35,30,,,,,,,,,,,
